{"data": "Assay results from different studies", "target": "Mitogen-activated protein kinase 4 (MAPK4, Homo sapiens, UniProt P31152)", "note": "Lines come from different studies, so protocols differ."}
{"Compound": "Cn1nc(C(F)(F)F)cc1-c1cnc(N2CCc3cc(S(=O)(=O)Nc4c(F)cc(Cl)cc4F)cc(N4CCCC4=O)c32)nc1", "test": "cell-free assay, competition with immobilised ligand", "setting": "1 µM", "remaining binding [%]": 100}
{"Compound": "O=C(c1ccc(Nc2ncc(Cl)c(-c3cc4ccccc4s3)n2)cc1)N1CCC(N2CCCC2)CC1", "test": "binding, competition with immobilised ligand", "setting": "1 µM", "remaining binding [%]": 20}
{"Compound": "N[C@@H]1CCN(c2nccc(-c3cnn4ncccc34)n2)C1", "test": "binding", "setting": "1 µM", "remaining binding [%]": 100}
{"Compound": "O=C(Nc1ccc(Oc2ccc(F)cc2)cc1)N1CCc2ncccc2[C@H]1c1ccc(F)cc1", "test": "cell-free assay, competition with immobilised ligand", "setting": "1 µM", "remaining binding [%]": 95}
{"Compound": "O=C(c1ccc(Nc2nccc(-c3cc4ccccc4s3)n2)cc1)N1CCC(N2CCCC2)CC1", "test": "binding, competition with immobilised ligand", "setting": "1 µM", "remaining binding [%]": 74}
{"Compound": "CN(CCCC(F)(F)F)c1nccc(-c2cnn3ncccc23)n1", "test": "binding", "setting": "1 µM", "remaining binding [%]": 100}
{"Compound": "O=C(NCC1CCOCC1)c1n[nH]cc1NC(=O)c1c(F)cccc1F", "test": "binding, competition with immobilised ligand", "setting": "1 µM", "remaining binding [%]": 99}
{"Compound": "FC(F)(F)Oc1cccc(-c2cnc3ccc(-c4ccncc4)nn23)c1", "test": "cell-free assay, competition with immobilised ligand", "setting": "5 µM", "remaining binding [%]": 100}
{"Compound": "CCCOc1ccc([C@H]2[C@H](C(=O)O)[C@@H](c3ccc4c(c3)OCO4)CN2CC(=O)Nc2c(CC)cccc2CC)cc1", "test": "cell-free assay, competition with immobilised ligand", "setting": "1 µM", "remaining binding [%]": 93}
{"Compound": "CNC(=O)[C@@H]1CC[C@@H](n2c(-c3ccc4cnccc4c3)nc3ccc(C(=O)NCc4cccc(C(N)=O)c4)cc32)C1", "test": "binding, competition with immobilised ligand", "setting": "1 µM", "remaining binding [%]": 100}
{"Compound": "Cc1cnn2ncc(-c3ccnc(N(C)C)n3)c2c1", "test": "binding", "setting": "1 µM", "remaining binding [%]": 94}
{"Compound": "c1cncc(-c2cccc(Nc3nccc(NC4CCCCC4)n3)c2)c1", "test": "binding, competition with immobilised ligand", "setting": "10 µM", "remaining binding [%]": 95}
{"Compound": "COc1cnc(Nc2cccc(S(N)(=O)=O)c2)nc1N1CCN(c2ccccc2)CC1", "test": "binding, competition with immobilised ligand", "setting": "1 µM", "remaining binding [%]": 96}
{"Compound": "CO[C@@H](C)c1c(Nc2ccc([C@@H](N(C)C(=O)C3CCS(=O)(=O)CC3)C(F)(F)F)cc2)cnc2cc(Cl)nn12", "test": "cell-free assay, competition with immobilised ligand", "setting": "1 µM", "remaining binding [%]": 100}
{"Compound": "C[C@@H]1CCN(c2nccc(-c3cnn4ncccc34)n2)C1", "test": "binding", "setting": "1 µM", "remaining binding [%]": 100}
{"Compound": "CC(=O)c1c(NS(C)(=O)=O)c2cc(-c3ccc(Cl)cc3)c(-c3ccc(Cl)cc3Cl)nc2n(C)c1=O", "test": "cell-free assay, competition with immobilised ligand", "setting": "1 µM", "remaining binding [%]": 100}
{"Compound": "O=C(c1ccc(Nc2ncc(Cl)c(-c3ccc(Cl)s3)n2)cc1)N1CCC(N2CCCC2)CC1", "test": "binding, competition with immobilised ligand", "setting": "1 µM", "remaining binding [%]": 0.3}
{"Compound": "COc1ccnn2ncc(-c3ccnc(N(C)C)n3)c12", "test": "binding", "setting": "1 µM", "remaining binding [%]": 100}
{"Compound": "O=C1NC(c2ccccn2)Sc2ccccc21 (stereo not drawn)", "test": "cell-free assay, competition with immobilised ligand", "setting": "1 µM", "remaining binding [%]": 86}
{"Compound": "CN(C)c1ncc(F)c(-c2cnn3ncccc23)n1", "test": "binding", "setting": "1 µM", "remaining binding [%]": 100}
{"Compound": "COc1ncc2cc3ccccc3nc2c1C#N", "test": "cell-free assay, competition with immobilised ligand", "setting": "5 µM", "remaining binding [%]": 100}
